Assay results as given in ChEMBL document CHEMBL4190409, “New somatostatin-drug conjugates for effective targeting pancreatic cancer” (Bioorg Med Chem, 2018).
pIC50: −log10 of the molar value. Calls of active or inactive are those of the source. The calls are words filed in the database; no cut-off is given here. Peptide text beside a SMILES is read from it.

Columns and labels:
PANC-1 [1] = experiment: Cytotoxicity against human PANC1 cells after 48 hrs by XTT assay; assay type: functional, cell-based; conditions: PANC-1, 48 h
Procedure, shortened: (§1)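 Cells seeded at 5-10 x 10^4 cells/mL and preincubated 24 h, then washed and given fresh medium with a concentration series for 48 h or 72 h. XTT added for a further 2-4 h, absorbance read at 480 and 680 nm. % growth inhibition taken against medium+solvent and solvent-free controls. DMSO final <0.05%. Tetraplicates, each experiment run twice.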

CAPAN-1 [2] = experiment: Cytotoxicity against human Capan1 cells after 72 hrs by XTT assay; assay type: functional, cell-based; conditions: CAPAN-1, 72 h; procedure, shortened: as §1
PANC-1 [3] = experiment: Cytotoxicity against human PANC1 cells after 72 hrs by XTT assay; assay type: functional, cell-based; conditions: PANC-1, 72 h; procedure, shortened: as §1
CAPAN-1 [4] = experiment: Cytotoxicity against human Capan1 cells after 48 hrs by XTT assay; assay type: functional, cell-based; conditions: CAPAN-1, 48 h; procedure, shortened: as §1
[5] = Half life in IMDM culture medium by LC-MS analysis; assay type: physicochemical
Procedure, shortened: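 Conjugate stock (10 µl) added to 1 ml IMDM (DME-based, 20% bovine serum) at 37°C. Aliquots taken at 1, 3, 6, 24, 48, 72 and 96 h, quenched with 2.5 vol ethanol, centrifuged, filtered and analysed by LC-MS. At least three measurements.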

[6] = target: T1, Somatostatin receptor type 4 (Homo sapiens, UniProt P31391); experiment: Drug uptake in HEK293 cells co-expressing SSTR4 (unknown origin) and RFP assessed as SSTR4-mediated drug accumulation by measuring mean fluorescence intensity measured after 30 mins by fluorescence microscopic analysis (reference value: 1.1); assay type: ADME, cell-based; conditions: hek293, 0.5 h
T1 sequence (P31391 whole entry): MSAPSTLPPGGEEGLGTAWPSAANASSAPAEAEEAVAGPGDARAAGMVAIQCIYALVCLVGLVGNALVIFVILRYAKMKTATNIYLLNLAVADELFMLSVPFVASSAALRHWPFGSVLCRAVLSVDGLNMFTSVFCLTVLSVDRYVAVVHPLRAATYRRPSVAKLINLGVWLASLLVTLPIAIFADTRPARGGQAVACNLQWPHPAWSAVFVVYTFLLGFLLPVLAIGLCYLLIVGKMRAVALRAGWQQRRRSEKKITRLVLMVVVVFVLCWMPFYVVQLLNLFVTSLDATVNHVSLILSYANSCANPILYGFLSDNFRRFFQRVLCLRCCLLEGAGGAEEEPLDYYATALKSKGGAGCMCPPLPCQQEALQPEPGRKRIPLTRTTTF

[7] = target: T2, Somatostatin receptor type 2 (Homo sapiens, UniProt P30874); experiment: Drug uptake in HEK293 cells co-expressing SSTR2 (unknown origin) and RFP assessed as SSTR2-mediated drug accumulation by measuring mean fluorescence intensity measured after 30 mins by fluorescence microscopic analysis (reference value: 1.1); assay type: ADME, cell-based; conditions: hek293, 0.5 h
T2 sequence (P30874 whole entry): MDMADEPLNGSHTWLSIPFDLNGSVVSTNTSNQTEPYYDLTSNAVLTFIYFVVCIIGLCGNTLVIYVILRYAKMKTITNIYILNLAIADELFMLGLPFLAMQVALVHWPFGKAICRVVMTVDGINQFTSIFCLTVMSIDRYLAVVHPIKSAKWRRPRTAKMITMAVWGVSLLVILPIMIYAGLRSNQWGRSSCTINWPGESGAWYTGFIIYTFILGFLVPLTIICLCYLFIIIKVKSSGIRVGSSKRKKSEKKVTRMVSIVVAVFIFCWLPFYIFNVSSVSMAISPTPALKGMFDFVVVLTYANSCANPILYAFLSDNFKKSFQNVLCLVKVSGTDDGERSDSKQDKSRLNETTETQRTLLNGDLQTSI

[8] = target: T1, Somatostatin receptor type 4; experiment: Agonist activity at SSTR4 (unknown origin) expressed in HEK293 cells assessed as inhibition of forskolin-induced CRE promoter activity at 10 to 1000 nM by luciferase reporter gene assay; assay type: functional, cell-based
Procedure, shortened: (§2)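 HEK-293 cells (70,000/well) co-transfected via JetPei with CRE-luciferase reporter, β-galactosidase construct and one SSTR subtype vector (empty pcDNA3.1 control). After 1 day, treated with 10 µM forskolin alone or with peptide. Luminescence read relative to forskolin alone and normalized to β-galactosidase (ONPG). Triplicates, representative of three experiments.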

[9] = target: T3, Somatostatin receptor type 1 (Homo sapiens, UniProt P30872); experiment: Agonist activity at SSTR1 (unknown origin) expressed in HEK293 cells assessed as inhibition of forskolin-induced CRE promoter activity at 10 to 1000 nM by luciferase reporter gene assay; assay type: functional, cell-based; procedure, shortened: as §2
T3 sequence (P30872 whole entry): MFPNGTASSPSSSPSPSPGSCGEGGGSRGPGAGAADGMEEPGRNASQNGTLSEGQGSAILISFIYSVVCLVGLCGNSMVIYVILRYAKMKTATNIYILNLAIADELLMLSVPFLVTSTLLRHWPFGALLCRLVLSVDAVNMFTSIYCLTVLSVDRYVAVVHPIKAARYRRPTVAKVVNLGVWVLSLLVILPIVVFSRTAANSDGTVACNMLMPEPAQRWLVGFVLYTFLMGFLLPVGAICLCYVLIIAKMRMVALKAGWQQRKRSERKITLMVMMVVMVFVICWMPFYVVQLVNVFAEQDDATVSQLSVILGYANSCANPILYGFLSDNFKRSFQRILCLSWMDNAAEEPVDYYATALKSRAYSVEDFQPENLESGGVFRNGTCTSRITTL

[10] = target: T2, Somatostatin receptor type 2; experiment: Agonist activity at SSTR2 (unknown origin) expressed in HEK293 cells assessed as inhibition of forskolin-induced CRE promoter activity at 10 to 1000 nM by luciferase reporter gene assay; assay type: functional, cell-based; procedure, shortened: as §2
[11] = target: T1, Somatostatin receptor type 4; experiment: Drug uptake in HEK293 cells co-expressing SSTR4 (unknown origin) and RFP assessed as SSTR4-mediated drug accumulation by measuring mean fluorescence intensity at 400 nM measured after 15 mins in presence of SSTR2 agonist octreotide by fluorescence assay; assay type: cell-based; conditions: hek293, 0.25 h, 0.4 µM
Procedure, shortened: (§3)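 FITC-peptide at 400 nM then added for 15 min. FITC/RFP fluorescence imaged; mean fluorescence intensity of FITC+ cells quantified (n = 10), representative of three experiments.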

[12] = target: T4, Somatostatin receptor type 3 (Homo sapiens, UniProt P32745); experiment: Drug uptake in HEK293 cells co-expressing SSTR3 (unknown origin) and RFP assessed as SSTR3-mediated drug accumulation by measuring mean fluorescence intensity measured after 30 mins by fluorescence microscopic analysis (reference value: 1.1); assay type: ADME, cell-based; conditions: hek293, 0.5 h
T4 sequence (P32745 whole entry): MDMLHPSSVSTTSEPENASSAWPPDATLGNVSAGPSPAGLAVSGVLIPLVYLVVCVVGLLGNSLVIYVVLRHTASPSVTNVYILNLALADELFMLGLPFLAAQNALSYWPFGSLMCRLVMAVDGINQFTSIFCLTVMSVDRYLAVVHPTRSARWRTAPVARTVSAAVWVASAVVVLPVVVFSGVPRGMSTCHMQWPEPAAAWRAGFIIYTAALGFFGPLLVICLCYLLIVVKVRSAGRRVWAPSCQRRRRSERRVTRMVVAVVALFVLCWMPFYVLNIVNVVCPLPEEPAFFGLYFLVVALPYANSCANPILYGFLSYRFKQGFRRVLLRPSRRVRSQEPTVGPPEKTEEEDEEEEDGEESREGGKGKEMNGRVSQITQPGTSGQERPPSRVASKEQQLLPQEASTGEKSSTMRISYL

[13] = target: T2, Somatostatin receptor type 2; experiment: Drug uptake in HEK293 cells co-expressing SSTR2 (unknown origin) and RFP assessed as SSTR2-mediated drug accumulation by measuring mean fluorescence intensity at 400 nM measured after 15 mins in presence of SSTR2 agonist octreotide by fluorescence assay; assay type: cell-based; conditions: hek293, 0.25 h, 0.4 µM; procedure, shortened: as §3
[14] = target: T4, Somatostatin receptor type 3; experiment: Agonist activity at SSTR3 (unknown origin) expressed in HEK293 cells assessed as inhibition of forskolin-induced CRE promoter activity at 10 to 1000 nM by luciferase reporter gene assay; assay type: functional, cell-based; procedure, shortened: as §2
[15] = target: T5, Somatostatin receptor type 5 (Homo sapiens, UniProt P35346); experiment: Agonist activity at SSTR5 (unknown origin) expressed in HEK293 cells assessed as inhibition of forskolin-induced CRE promoter activity at 10 to 1000 nM by luciferase reporter gene assay; assay type: functional, cell-based; procedure, shortened: as §2
T5 sequence (P35346 whole entry): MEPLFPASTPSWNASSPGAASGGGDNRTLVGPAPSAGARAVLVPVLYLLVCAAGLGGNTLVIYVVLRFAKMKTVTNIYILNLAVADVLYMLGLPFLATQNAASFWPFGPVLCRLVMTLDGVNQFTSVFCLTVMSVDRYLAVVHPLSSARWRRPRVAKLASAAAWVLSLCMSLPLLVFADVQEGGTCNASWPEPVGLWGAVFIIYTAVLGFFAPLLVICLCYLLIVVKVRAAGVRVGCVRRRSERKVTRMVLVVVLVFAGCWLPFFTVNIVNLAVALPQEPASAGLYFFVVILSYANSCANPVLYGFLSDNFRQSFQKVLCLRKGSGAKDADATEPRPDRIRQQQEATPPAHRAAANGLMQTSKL

[16] = target: T5, Somatostatin receptor type 5; experiment: Drug uptake in HEK293 cells co-expressing SSTR5 (unknown origin) and RFP assessed as SSTR5-mediated drug accumulation by measuring mean fluorescence intensity measured after 30 mins by fluorescence microscopic analysis (reference value: 1.1); assay type: ADME, cell-based; conditions: hek293, 0.5 h
[17] = target: T3, Somatostatin receptor type 1; experiment: Drug uptake in HEK293 cells co-expressing SSTR1 (unknown origin) and RFP assessed as SSTR1-mediated drug accumulation by measuring mean fluorescence intensity measured after 30 mins by fluorescence microscopic analysis (reference value: 1.1); assay type: ADME, cell-based; conditions: hek293, 0.5 h
[18] = Drug uptake in kidney of athymic nude mouse xenografted with human PANC1 cells at 120 mg/kg, iv measured after 24 hrs by fluorescent microscopic analysis; assay type: ADME, organism-based; conditions: in vivo
Procedure, shortened: (§4)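 Five-week-old athymic nude mice inoculated subcutaneously in the dorsal left side with Panc-1 cells. When tumours reached 100 mm3, FITC-labelled peptide or peptide–CPT conjugate was given intravenously at 120 mg/kg as a single dose. At 24 h, tumour, spleen, pancreas, kidney and liver were excised and fluorescence was imaged by microscopy with a CCD camera.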

[19] = Drug uptake in tumor of athymic nude mouse xenografted with human PANC1 cells at 120 mg/kg, iv measured after 24 hrs by fluorescent microscopic analysis; assay type: ADME, organism-based, Neoplasm; conditions: in vivo; procedure, shortened: as §4
[20] = Drug uptake in pancreas of athymic nude mouse xenografted with human PANC1 cells at 120 mg/kg, iv measured after 24 hrs by fluorescent microscopic analysis; assay type: ADME, organism-based; conditions: in vivo; procedure, shortened: as §4

Compound	pIC50 (PANC-1 [1])	pIC50 (CAPAN-1 [2])	pIC50 (PANC-1 [3])	pIC50 (CAPAN-1 [4])	half-life [5] [h]	other results
COc1cc(C2c3[nH]c4ccccc4c3CC3COC(=O)N32)cc(OC)c1OC(=O)NCCCC(=O)N[C@H](Cc1ccccc1)C(=O)N[C@@H](CCCNC(=N)N)C(=O)N[C@H]1CSSCCN(CC(N)=O)C(=O)[C@H](Cc2ccccc2)NC(=O)[C@H]([C@@H](C)O)NC(=O)[C@H](CCCCN)NC(=O)[C@@H](Cc2c[nH]c3ccccc23)NC(=O)[C@H](Cc2ccccc2)NC1=O (stereo partly drawn)	6.57	5.84	6.85	5.83	3	–
C[C@@H](O)[C@@H]1NC(=O)[C@H](CCCCN)NC(=O)[C@H](Cc2c[nH]c3ccccc23)NC(=O)[C@@H](Cc2c[nH]c3ccccc23)NC(=O)[C@H](Cc2ccccc2)NC(=O)[C@@H](NC(=O)[C@H](N)Cc2ccccc2)CSSCCN(CC(N)=O)C(=O)[C@H](Cc2ccccc2)NC1=O	< 4.30	< 4.30	< 4.30	< 4.30	–	–
C[C@@H](O)[C@@H]1NC(=O)[C@H](CCCCN)NC(=O)[C@@H](Cc2c[nH]c3ccccc23)NC(=O)[C@H](Cc2ccccc2)NC(=O)[C@@H](NC(=O)[C@H](CCCNC(=N)N)NC(=O)[C@H](N)Cc2ccccc2)CSSCCN(CC(N)=O)C(=O)[C@H](Cc2ccccc2)NC1=O (HELM PEPTIDE1{[dF].R.C.F.[dW].K.T.F.[O=C(CN(CCS[*:3])[*:1])[*:2]].[am]}$PEPTIDE1,PEPTIDE1,3:R3-9:R3$$$V2.0)	< 4.30	< 4.30	< 4.30	< 4.30	–	–
CC[C@@]1(O)C(=O)OCc2c1cc1n(c2=O)Cc2cc3ccccc3nc2-1 [CAMPTOTHECIN]	6.74	6.68	7.05	–	–	–
C[C@@H](O)[C@@H]1NC(=O)[C@H](CCCCN)NC(=O)[C@H](Cc2c[nH]c3ccccc23)NC(=O)[C@@H](Cc2c[nH]c3ccccc23)NC(=O)[C@H](Cc2ccccc2)NC(=O)[C@@H](NC(=O)[C@@H](Cc2ccccc2)NC(=O)CCCNC(=S)Nc2ccc(-c3c4ccc(=O)cc-4oc4cc(O)ccc34)c(C(=O)O)c2)CSSCCN(CC(N)=O)C(=O)[C@H](Cc2ccccc2)NC1=O	–	–	–	–	–	Flu intensity [6]: 32.4; Flu intensity [7]: 6.7; inhibition [8]: Active; inhibition [9]: inactive; inhibition [10]: Active; Flu intensity [11]: 21.1; Flu intensity [12]: 42.1; Flu intensity [13]: 0.9; inhibition [14]: Active; inhibition [15]: Active; Flu intensity [16]: 48.8; Flu intensity [17]: 0.9
C[C@@H](O)[C@@H]1NC(=O)[C@H](CCCCN)NC(=O)[C@@H](Cc2c[nH]c3ccccc23)NC(=O)[C@H](Cc2ccccc2)NC(=O)[C@@H](NC(=O)[C@H](N)Cc2ccccc2)CSSC[C@@H](C(=O)N[C@H](CO)[C@@H](C)O)NC1=O	–	–	–	–	–	inhibition [10]: Active; inhibition [14]: Active
COc1cc([C@@H]2c3[nH]c4ccccc4c3C[C@H]3COC(=O)N32)cc(OC)c1O	–	5.91	6.21	5.80	–	–
COc1ccc(/C=C\c2cc(OC)c(OC)c(OC)c2)cc1OC(=O)NCCCC(=O)N[C@H](Cc1ccccc1)C(=O)N[C@H]1CSSCCN(CC(N)=O)C(=O)[C@H](Cc2ccccc2)NC(=O)[C@H]([C@@H](C)O)NC(=O)[C@H](CCCCN)NC(=O)[C@H](Cc2c[nH]c3ccccc23)NC(=O)[C@@H](Cc2c[nH]c3ccccc23)NC(=O)[C@H](Cc2ccccc2)NC1=O	5.57	5.68	5.92	5.59	18	–
C[C@@H](O)[C@@H]1NC(=O)[C@H](CCCCN)NC(=O)[C@@H](Cc2c[nH]c3ccccc23)NC(=O)[C@H](Cc2ccccc2)NC(=O)[C@@H](NC(=O)[C@H](CCCNC(=N)N)NC(=O)[C@@H](Cc2ccccc2)NC(=O)CCCNC(=S)Nc2ccc(-c3c4ccc(=O)cc-4oc4cc(O)ccc34)c(C(=O)O)c2)CSSCCN(CC(N)=O)C(=O)[C@H](Cc2ccccc2)NC1=O	–	–	–	–	–	Drug uptake [18]: Active; inhibition [8]: Active; inhibition [9]: inactive; Drug uptake [19]: Active; inhibition [10]: Active; Drug uptake [20]: Not Active; inhibition [14]: Active; inhibition [15]: Active
COc1ccc(/C=C\c2cc(OC)c(OC)c(OC)c2)cc1O [COMBRETASTATIN A4]	–	–	6.80	6.08	–	–
COc1cc(C2c3[nH]c4ccccc4c3CC3COC(=O)N32)cc(OC)c1OC(=O)NCCCC(=O)N[C@H](Cc1ccccc1)C(=O)N[C@H]1CSSCCN(CC(N)=O)C(=O)[C@H](Cc2ccccc2)NC(=O)[C@H]([C@@H](C)O)NC(=O)[C@H](CCCCN)NC(=O)[C@H](Cc2c[nH]c3ccccc23)NC(=O)[C@@H](Cc2c[nH]c3ccccc23)NC(=O)[C@H](Cc2ccccc2)NC1=O (stereo partly drawn)	5.53	7.05	5.67	6.60	5	–
COc1cc(/C=C\c2ccc(ON[C@H](Cc3ccccc3)C(=O)N[C@@H](CCCNC(=N)N)C(=O)N[C@H]3CSSCCN(CC(N)=O)C(=O)[C@H](Cc4ccccc4)NC(=O)[C@H]([C@@H](C)O)NC(=O)[C@H](CCCCN)NC(=O)[C@@H](Cc4c[nH]c5ccccc45)NC(=O)[C@H](Cc4ccccc4)NC3=O)c(OC(=O)NCCCC(C)=O)c2)cc(OC)c1OC	5.76	6.28	5.93	6.17	15	–
